What is called IC50 is the concentration needed to halve the response being measured.

Assay [1] concerns the target T1, Calcitonin gene-related peptide type 1 receptor (Homo sapiens, UniProt O60894+Q16602). The assay is described as follows: Affinity against human calcitonin gene related peptide receptor (1 uM) expressed in SK-N-MC cells using [125I]-CGRP as radioligand after 180 minutes of incubation at pH 7.40. Format: cell-based. Put shortly:
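SK-N-MC cell membranes, frozen at -80 °C in Tris/BSA/bacitracin buffer, then diluted 1:10 in assay buffer (50 mM Tris, 150 mM NaCl, 5 mM MgCl2, 1 mM EDTA, pH 7.40). Filtered, gamma counted, nonspecific binding with 1 μM human α-CGRP. IC50 by one-site nonlinear regression; at least three experiments in triplicate.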

The target of assay [2] is Calcitonin gene-related peptide type 1 receptor (Rattus norvegicus, UniProt Q63118). The assay is described as follows: Affinity against calcitonin gene related peptide receptor (1 uM) in rat spleen using [125I]CGRP as radioligand after 180 minutes of incubation at pH 7.40. Format: tissue-based. The gist of the method: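 Membrane homogenates of marmoset or rat spleen, diluted 1:10 in assay buffer (50 mM Tris, 150 mM NaCl, 5 mM MgCl2, 1 mM EDTA, pH 7.40). Incubated 180 min at ambient temperature with 50 pM 125I-CGRP and increasing test concentrations, then filtered on PEI-treated GF/B filters and gamma counted. Nonspecific binding defined with 1 μM human α-CGRP. IC50 from one-site nonlinear regression.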
Sequence of Calcitonin gene-related peptide type 1 receptor (Rattus norvegicus, UniProt Q63118) (Q63118 whole entry): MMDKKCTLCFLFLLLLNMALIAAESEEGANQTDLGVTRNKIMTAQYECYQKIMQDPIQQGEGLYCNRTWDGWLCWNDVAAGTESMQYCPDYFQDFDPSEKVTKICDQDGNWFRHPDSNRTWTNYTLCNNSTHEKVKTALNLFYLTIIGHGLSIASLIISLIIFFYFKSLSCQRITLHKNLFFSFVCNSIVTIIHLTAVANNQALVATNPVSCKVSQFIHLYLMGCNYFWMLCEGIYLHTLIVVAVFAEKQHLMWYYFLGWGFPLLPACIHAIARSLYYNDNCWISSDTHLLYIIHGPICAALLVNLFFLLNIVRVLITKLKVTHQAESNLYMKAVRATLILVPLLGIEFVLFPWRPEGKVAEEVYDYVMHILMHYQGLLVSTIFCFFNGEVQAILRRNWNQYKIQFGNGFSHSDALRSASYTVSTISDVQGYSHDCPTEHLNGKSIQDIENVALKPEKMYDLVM

The target in assay [3] is T1, Calcitonin gene-related peptide type 1 receptor. Briefly: Antagonistic activity against calcitonin gene related peptide receptor determined by measuring the formation of cyclic AMP in SK-N-MC cells. The class given is functional, cell-based. As to conditions: read-out: pA2 (converted).

T1 sequence (Q16602 whole entry, one chain of several): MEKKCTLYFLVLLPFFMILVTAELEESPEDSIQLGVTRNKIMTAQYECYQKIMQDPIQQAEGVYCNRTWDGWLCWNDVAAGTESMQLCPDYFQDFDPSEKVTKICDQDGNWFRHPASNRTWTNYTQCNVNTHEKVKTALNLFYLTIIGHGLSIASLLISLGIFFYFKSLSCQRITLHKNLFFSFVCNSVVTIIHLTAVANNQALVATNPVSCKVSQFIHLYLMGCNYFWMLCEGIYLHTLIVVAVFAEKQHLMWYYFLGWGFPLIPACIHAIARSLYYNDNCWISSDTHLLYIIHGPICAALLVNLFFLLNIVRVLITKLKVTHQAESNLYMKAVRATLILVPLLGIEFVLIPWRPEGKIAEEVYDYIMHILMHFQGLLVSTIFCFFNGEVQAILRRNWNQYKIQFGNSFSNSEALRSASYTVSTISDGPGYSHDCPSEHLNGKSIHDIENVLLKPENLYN

In the case of `COc1ccccc1N1CCN(C(=O)N[C@@H](Cc2cc(Br)c(O)c(Br)c2)C(=O)N[C@H](CCCCN)C(=O)N2CCN(c3ccncc3)CC2)CC1`, the IC50 in assay [1] stood at 226 nM. On the same count and under the same terms, next, `COc1ccccc1C1CCN(C(=O)N[C@@H](Cc2cc(Br)c(O)c(Br)c2)C(=O)N[C@H](CCCCN)C(=O)N2CCN(c3ccncc3)CC2)CC1`: 250 nM; `NCCCC[C@@H](NC(=O)[C@H](Cc1cc(Br)c(N)c(Br)c1)NC(=O)CCCc1ccccc1)C(=O)N1CCN(c2ccccc2)CC1`: > 300000 nM. For the molecule `NCCCC[C@H](NC(=O)[C@@H](Cc1cc(Br)c(O)c(Br)c1)NC(=O)CCCc1ccccc1)C(=O)NCCc1ccccc1`, the IC50 in assay [1] is > 300000 nM.

Consider `NCCCC[C@@H](NC(=O)[C@H](Cc1cc(Br)c(N)c(Br)c1)NC(=O)CCCc1ccccc1)C(=O)N1CCNCC1`, for which, in assay [1], the IC50 is > 300000 nM. The same measure, in the same setting: next, `NCCCC[C@@H](NC(=O)[C@H](Cc1cc(Br)c(N)c(Br)c1)NC(=O)CCc1ccccc1)C(=O)NCCc1ccccc1`: 196000 nM.

In the case of `NCCCC[C@@H](NC(=O)[C@H](Cc1cc(Br)c(O)c(Br)c1)NC(=O)N1CCC(N2Cc3ccccc3NC2=O)CC1)C(=O)N1CCN(c2ccncc2)CC1`, the IC50 in assay [2] came to 6.4 nM. `COc1ccccc1CCNC(=O)N[C@@H](Cc1cc(Br)c(O)c(Br)c1)C(=O)N[C@H](CCCCN)C(=O)N1CCN(c2ccncc2)CC1`: in assay [1], the IC50 was determined as 1000 nM. On to `NCCCC[C@@H](NC(=O)[C@H](Cc1cc(Br)c(O)c(Br)c1)NC(=O)CCCc1ccccc1)C(=O)NCCc1ccccc1`, for which the IC50 in assay [1] was determined as 17000 nM.

As to `NCCCC[C@@H](NC(=O)[C@H](Cc1cc(Br)c(N)c(Br)c1)NC(=O)CCCc1ccccc1)C(=O)N1CCN(c2ccncc2)CC1`, the IC50 in assay [1] stood at 10300 nM. For `NCCCC[C@@H](NC(=O)[C@H](Cc1cc(Br)c(O)c(Br)c1)NC(=O)N1CCC(n2c(=O)oc3ccccc32)CC1)C(=O)N1CCN(c2ccncc2)CC1`, in assay [1], the IC50 was 44 nM. The Kb in assay [3] was 10 nM. Turning to `COc1ccccc1CCNC(=O)N[C@@H](Cc1cc(Br)c(O)c(Br)c1)C(=O)N[C@H](CCCCN)C(=O)NCCc1ccccc1`, the IC50 in assay [1] turned out to be 13000 nM. Take `COc1cccc(CCNC(=O)N[C@@H](Cc2cc(Br)c(O)c(Br)c2)C(=O)N[C@H](CCCCN)C(=O)N2CCN(c3ccncc3)CC2)c1`: the IC50 in assay [1] worked out at 200 nM; in assay [2], 70500 nM. Also, the Kb in assay [3] was 126 nM. On to `NCCCC[C@H](NC(=O)[C@H](Cc1cc(Br)c(O)c(Br)c1)NC(=O)CCCc1ccccc1)C(=O)NCCc1ccccc1`, for which, in assay [1], the IC50 was > 300000 nM. Turning to `NCCCC[C@@H](NC(=O)[C@H](Cc1cc(Br)c(O)c(Br)c1)NC(=O)N1CCC(N(C(N)=O)c2ccccc2)CC1)C(=O)N1CCN(c2ccncc2)CC1`, the IC50 in assay [1] came out at 4.7 nM. The Kb in assay [3] was 0.794 nM. `NCCCC[C@@H](NC(=O)[C@@H](Cc1cc(Br)c(O)c(Br)c1)NC(=O)CCCc1ccccc1)C(=O)NCCc1ccccc1`: in assay [1], the IC50 was > 300000 nM. In the case of `NCCCC[C@@H](NC(=O)[C@H](Cc1cc(Br)c(O)c(Br)c1)NC(=O)N1CCC(n2c(O)nc3ccccc32)CC1)C(=O)N1CCN(c2ccncc2)CC1`, the IC50 in assay [1] came out at 0.2 nM; in assay [2], 56.7 nM. The Kb in assay [3] was 0.0794 nM. Regarding `NCCCC[C@@H](NC(=O)[C@H](Cc1cc(Br)c(O)c(Br)c1)NC(=O)N1CCC(n2cc(-c3ccccc3)[nH]c2=O)CC1)C(=O)N1CCN(c2ccncc2)CC1`, the IC50 in assay [1] was 0.05 nM. The same measure, in the same setting: next, `NCCCC[C@@H](NC(=O)[C@H](Cc1cc(Br)c(N)c(Br)c1)NC(=O)CCCc1ccccc1)C(=O)Nc1ccccc1`: 50000 nM. Take `NCCCC[C@@H](NC(=O)[C@H](Cc1cc(Br)c(N)c(Br)c1)NC(=O)CCCc1ccccc1)C(=O)NCCc1ccccc1`: the IC50 in assay [1] turned out to be 40000 nM.

Values taken from ChEMBL document CHEMBL1141083, “Development of human calcitonin gene-related peptide (CGRP) receptor antagonists. 1. Potent and selective small molecule CGRP antagonists. 1-[N2-[3,5-dibromo-N-[[4-(3,4-dihydro-2(1H)-oxoquinazolin-3-yl)-1-piperidinyl]carbonyl]-D-tyrosyl]-l-lysyl]-4-(4-pyridinyl)piperazine: the first CGRP antagonist …” (J Med Chem, 2005).
